ChEMBL document CHEMBL4513216, “Probing the Open Global Health Chemical Diversity Library for Multistage-Active Starting Points for Next-Generation Antimalarials” (ACS Infect Dis, 2020)

Experiment: Toxicity liver stage against HepG2, at 10uM
Type: cell-based
Design: test concentration 10 uM, cell line HepG2-A16-CD81EGFP
Conditions: human, HepG2-A16-CD81EGFP cells; read-out: INHIBITION
In short: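 Uninfected HepG2-A16-CD81EGFP cells, 3 × 10^3 per well, 1536-well, plated on prespotted compound at 10 μM final, parasite-free screening media added to match infected plates; puromycin 10 μM positive, DMSO 0.5% negative; run in parallel with 48 h PbLuc assay at 37 °C, 5% CO2; viability by CellTiter-Glo luminescence, normalized to controls.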

SMILES | cytotoxicity at 10 µM [%]
Cc1ccc(CN2CC[C@H](c3nc4cccc(C(N)=O)c4[nH]3)C2)cc1 | 35.1
CCOC(=O)[C@H]1[C@@H](O)C(=O)N(C)C12CCN(C(=O)c1ccccc1)CC2 | -6.53
COc1ccc(-c2csc3c2c(N)nc(=O)n3CC(N)=O)cc1 | -42.2
CCOc1ccc(S(=O)(=O)N(CCOC)Cc2ccncc2)cc1F | 52.2
CNC(=O)[C@@H]1CC[C@@H]2[C@@H](CCN2C(=O)N(C)C)O1 | 13.2
OCCOCc1n[nH]c2c1CN(Cc1cccs1)C2 | 6.65
Cc1nc(C(=O)N2C[C@@H]3CN(S(C)(=O)=O)CCO[C@@H]3C2)cs1 | 1.98
O=C(c1ccco1)N1CC[C@H]2[C@H]1CCN2S(=O)(=O)C1CC1 | 9.22
O=C1CC2(CCN(Cc3cccs3)C2)CN1c1cccc(F)c1 (stereo not given) | -148
Cc1c(C)n(Cc2ccccn2)c2nc3c(c(N)c12)CCCC3 | 8.37
Cc1cccc(CN2C[C@@H]3CN(C(=O)[C@H]4CCCO4)C[C@@H]3C2=O)c1 | 9.95
CC(C)CCN1CCN(CC(=O)Nc2ccc3nsnc3c2)CC1 | -0.216
O=C1CNc2ncnc(N3CCN(c4ccccc4F)CC3)c2N1 | 7.69
Cc1nn(C)c2cn(C(C)C(=O)NCc3cccc(F)c3)nc12 (stereo not given) | 6.61
CCn1nc(C)c(CNC(=O)c2nnc3ccccc3n2)c1C | 5.81
Cc1nn(C)cc1-c1cc(C(F)(F)F)nc(NC2CCCCC2)n1 | 6.9
O=C(C1CC1)N1C[C@H]2CCCN(S(=O)(=O)c3ccc4c(c3)CCC4)[C@H]2C1 | 8.52
Cn1ncc2ccc(C3CCCN(C(=O)Cc4cccs4)C3)nc21 (stereo not given) | 10
Cc1cc(-c2cnc(N3CCCCCC3)nc2-c2cccnc2C)on1 | -8.75
Cc1ocnc1C(=O)N1CC[C@@H](O)[C@@H](O)[C@H](N2CCC(F)(F)CC2)C1 | 4.86
Cc1ccccc1-n1cnc(Cl)c1CO | 8.48
Cc1cccn2cc(CC(=O)N(CCN(C)C)CC3CCCO3)nc12 (stereo not given) | 0.462

SMILES | cytotoxicity at 10 µM [%]
COCCCNC(=O)CN(C)C(C)c1nc(C(C)C)no1 (stereo not given) | 8.24
Cc1cc(C)c(C#N)c(NCCn2cnnc2C(C)C)n1 | 10.2
Cc1ccc(CNC(=O)C2CCNC(=O)C2)c(OCCC(C)C)c1 (stereo not given) | 20.4
Cc1cc(C2CCCN(Cc3cccnc3)C2)n[nH]1 (stereo not given) | 9
Cc1nnc(CN2CCN(Cc3nccn3C)CC2)n1C | -2.4
CC1CN(Cc2cccc(CN)c2)CCO1 (stereo not given) | -8.99
O=C1NCCCCC1NC(=O)N1CCCc2cc(F)ccc21 (stereo not given) | -4.53
CC(C)Cn1ncc(C(=O)NS(=O)(=O)C2CCCC2)c1C1CC1 | -9.97
NC(=O)CN1CCN(CC2CC2)c2ccccc21 | 3.92
Cn1c(C2CCCN2C(=O)CN2CSCC2=O)nc2ccccc21 (stereo not given) | 7.81
Cc1nc(C2CCCN(C(=O)C3=NN(C(C)C)C(=O)CC3)C2)no1 (stereo not given) | -3.32
Clc1cncc(NCc2cccc(OCCN3CCOCC3)c2)n1 | 9.71
O=C(O)c1ncccc1OCC(F)(F)F | -8.76
COc1ccc(CCNC(=O)C(C)Nc2ccc(C)c(C)c2)cc1 (stereo not given) | 2.7
CCCn1cc(NC(=O)c2cccnc2O)ccc1=O | -13.1
Cc1ccc(-n2nnc(C(=O)NCCS(N)(=O)=O)c2C2CC2)cc1 | -5.21
CCOCc1cccc(NC(=O)C2COCCO2)c1 (stereo not given) | 3.96
CN1CCN(Cc2ccccc2CNC(=O)c2cc(Br)ccc2F)CC1 | 6.37
CN(C)c1cccc(C(=O)NCC2(O)CCOCC2)c1 | 10.3
CC(C#N)CSc1ccccc1NCC(=O)NCc1cccs1 (stereo not given) | 2.13
CN(Cc1cccs1)C(=O)CN1CCCCC1Cn1cncn1 (stereo not given) | 8.97
Cc1occc1CNC(=O)C1(C)CCCN(C(=O)c2ccccc2)C1 (stereo not given) | -7.01

SMILES | cytotoxicity at 10 µM [%]
Cc1cc(N2CCC(N(C)Cc3cccnc3)C2=O)n(C)n1 (stereo not given) | -9.98
CCc1cc(N2CCCC(c3noc(CC)n3)C2)ncn1 (stereo not given) | 9.74
CCCC(NC(=O)NCc1cccc(N(C)C)n1)c1ccccn1 (stereo not given) | 19.8
Cc1n[nH]c(SCC(=O)NC(c2ccccn2)C(C)C)n1 (stereo not given) | -2.62
Cc1cc(C2CCCN2C(=O)CN(C)Cc2ccccc2)no1 (stereo not given) | 5.1
CCC(C(=O)Nc1ccc(-c2nc(C)n[nH]2)cc1)N1CCCC1=O (stereo not given) | -44.8
CC(=O)N1CCc2nc(-c3ccccc3)nc(NC(C)C)c2CC1 | -119
Cc1nc([C@H]2C[C@@H]3CCN(Cc4ccc5c(c4)OCO5)C[C@H]3O2)no1 | -110
Cn1cccc1C(=O)NCc1cn2c(n1)CN(CC1CCOC1)CC2 (stereo not given) | -99.7
O=c1[nH][nH]cc1-c1ccnc(NCCc2cccnc2)n1 | -8.86
CC(=O)Nc1nc2c(s1)C(C)(C)Nc1ccccc1S2 | -7.08
CN(C)CCN1CCN(C)c2nc(-c3ccccc3)ncc2C1=O | -11.6
CC(C)(C)Nc1nc(-c2cccnc2)c(-c2ccnc(NCCO)n2)s1 | -5.64
c1cc2c(c(-c3cc(N4CCOCC4)ncn3)c1)CCNC2 | -22.5
CSc1ccc(CN(C(=O)c2cc[nH]n2)C2CC2)cc1 | -44.4
Cc1ccc(C(=O)NCC2CCN(Cc3ccccc3C#N)C2)cn1 (stereo not given) | 1.48
Cc1ccccc1C1CCN(CCn2cc(-c3cccc(O)c3)nn2)C1 (stereo not given) | 18.2
Cn1cc(CN2CCCC(CCc3ccc(F)cc3)C2)cn1 (stereo not given) | -12.6
Cc1cccc(-c2nc(N)nc3c2CN(C(=O)c2cc(C)n[nH]2)C3C)c1 (stereo not given) | 4.58
Cc1cc(N2CCCN(C(=O)Cc3cccnc3)CC2)ccn1 | 2.5
Nc1cc(-c2nccnc2N2CCCC2)c2cc[nH]c2n1 | 13.6
Cc1nnc(SCCCNc2cc(C3CC3)ncn2)s1 | 19.8

SMILES | cytotoxicity at 10 µM [%]
COC(=O)c1cc(OCC2CCC2)cc(C(=O)N[C@@H]2CCCNC2)c1 | -3.16
NC(=O)CN1CCCC(C(=O)N2CCC(O)(c3ccccc3)CC2)C1 (stereo not given) | -7.55
COc1nc2ccn(CCNc3cc(C)ccn3)c(=O)c2cc1C#N | 11.7
CN(C)S(=O)(=O)NC1CCCc2c1cnn2-c1ccc(C(C)(C)C)cc1 (stereo not given) | 42.5
COc1ccc2c(c1)ncn2C[C@]1(O)CCCN2CCCC[C@@H]21 | -0.71
Cc1cc(CN(C)C(C(=O)O)c2ccc(C(C)(C)C)cc2)on1 (stereo not given) | -6.36
N#Cc1ccc(N2CCCC(CO)(CCOc3ccccc3)C2)nc1 (stereo not given) | 17.4
CCS(=O)(=O)c1ncc(CN2CCSCC2)n1CCc1ccccc1 | -1.95
O=C1CC2(CCN(Cc3ccc4cccc(O)c4n3)CC2)CN1 | -15.3
Cc1nc2sccn2c1C(=O)N1CCc2[nH]cnc2C1 | -6.11
NCc1cn(CC2CCCN(C(=O)CC3=CCCCC3)C2)nn1 (stereo not given) | 1.46
COC(=O)c1cccnc1N1CCC(Oc2cccc(F)c2)CC1 | 3.31
Cn1ccnc1C1CCN(C(=O)COCC(F)(F)C(F)F)CC1 | -45.2
Cc1cccc(CN2CCC(c3nccn3CC(N)=O)CC2)n1 | -5.41
O=C1c2cc(Br)cc(Br)c2OCC1(CN1CCCC1)CN1CCCC1 | -7.83
CCN(CC)CCn1c(NC(=O)c2scnc2C)nc2ccccc21 | -27.5
CN(Cc1ccc2c(c1)OCCO2)Cc1nc2c(cnn2C)c(=O)[nH]1 | -4.45
CCc1ccc(C(CNC(=O)c2c(C)noc2C)N(C)C)cc1 (stereo not given) | -7.83
CCCC(=O)NC1CCN(c2ccccc2S(=O)(=O)CC)CC1 | -2.78
Cc1cnn(CC(C)NCc2ccc(OCc3cccnc3)cc2)c1 (stereo not given) | -1.07
O=C(CCNC(=O)c1ccoc1)Nc1ccc(F)cc1F | -6.44
CNC(=O)CN1CCCC(Cc2ccccc2OC)C1 (stereo not given) | -8.53

SMILES | cytotoxicity at 10 µM [%]
Cc1cc(CN2CCN(c3ccc4nncn4n3)C(C)C2)no1 (stereo not given) | -4.66
CNC(=O)c1ccc(C(=O)N2CCCC2c2cnn(C)c2)cn1 (stereo not given) | -6.41
COCCN1CCC(CNC(=O)c2cc(C)cc(C)c2)C1 (stereo not given) | -7.32
Cc1noc(NC(=O)c2ccc(C)c(F)c2)n1 | -10.1
CCNC(=O)c1ccc(CNCc2c(C)nn(C)c2N(C)C)cc1 | 1.71
CN(CCc1ccccc1)Cc1c(C2CCNCC2)[nH]c2ncccc12 | 55.5
Cc1noc2nc(C3CCN(CC4CCCCC4)CC3)cc(C(F)F)c12 | -0.335
CN1CCC2(CC1)CC(NC(=O)c1csnn1)c1ccccc1O2 (stereo not given) | -95.4
Cc1ccc(CN2CC[C@H]3[C@H]2CCN3S(C)(=O)=O)s1 | 2.38
CN(Cc1ccncc1)C1COC2(CCN(Cc3ccco3)CC2)C1 (stereo not given) | -77.9
NCC(=O)N1CCCC1c1nccnc1Nc1ncccn1 (stereo not given) | -2.42
c1cnc(N2C[C@H]3CCN(CC4CC4)C[C@H]3C2)cn1 | -108
NC(=O)CC1CC2(CCNCC2)c2cc(F)ccc21 (stereo not given) | -107
O=C(CC1CC1)N1CC[C@H]2[C@@H]1CCC(=O)N2c1cccnc1 | 3.06
Cn1nccc1-c1ncc2c(c1C(=O)O)CCN(Cc1ccccc1)C2 | 9.97
CN1CCN(Cc2ccncc2)C(=O)C12CCN(c1nccs1)CC2 | -2.82
O=C(c1cccnc1)N1CCC2(CCN(C(=O)c3ccco3)CC2)C1 | -91.6
c1cnn(Cc2cnc3n2CCN(CC2CCCCC2)C3)c1 | -78.8
O=C(c1ccncc1)N1CCOC2(CCCN(c3nncs3)C2)C1 (stereo not given) | -98
CCC(=O)N1CCC2(CC1)C(c1cccnc1)CC(=O)N2CCOC (stereo not given) | -94.1
O=C1NC2(CCN(Cc3cccs3)CC2)CC1c1ccncc1 (stereo not given) | 1.2
COCC(=O)N1CCCC(c2cc(C(F)F)n3ncnc3n2)C1 (stereo not given) | -8.43
